# Reference: ChEMBL document CHEMBL3526146, “In vitro and in vivo metabolism and pharmacokinetics of BMS-562086, a potent and orally bioavailable corticotropin-releasing factor-1 receptor antagonist” (Drug Metab Dispos, 2012)
# Tests used:
# [1] = Drug metabolism in rat hepatocytes assessed as DPH-124921 metabolite level at 25 uM after 3 hrs by LC-MS/MS analysis; type: ADME, cell-based, Hepatocyte
# Procedure, shortened: (§1)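 Hepatocytes checked for viability by trypan blue exclusion, then diluted in Krebs-Henseleit buffer to 1.0 × 10^6 cells/ml. Incubated in duplicate with 25 µM compound at 37°C for 3 h on an orbital shaker (80 rpm) under 95/5 O2/CO2. Negative control had no cells. Stopped with ice-cold acetonitrile, sonicated, centrifuged; supernatant analysed by LC/MS/MS.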
# [2] = Drug metabolism in beagle dog hepatocytes assessed as DPH-124921 metabolite level at 25 uM after 3 hrs by LC-MS/MS analysis; type: ADME, cell-based, Canis lupus familiaris, Hepatocyte
# Procedure, shortened: (§2)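 Mouse, rat, dog, monkey and human hepatocytes (trypan blue viability checked) at 1.0×10^6 cells/ml in Krebs-Henseleit buffer were incubated with 25 µM compound, in duplicate. Conditions were 37°C, 95/5 O2/CO2, orbital shaking, 3 h. 7-Ethoxycoumarin and 7-hydroxycoumarin (100 µM) served as positive controls, with a cell-free negative control. Reactions were quenched with ice-cold acetonitrile, then sonicated and centrifuged; supernatants were analysed by LC/MS/MS.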
# [3] = Drug metabolism in cynomolgus monkey cryopreserved hepatocytes assessed as DPH-124921 metabolite level at 25 uM after 3 hrs by LC-MS/MS analysis; type: ADME, cell-based, Macaca fascicularis, Hepatocyte; procedure, shortened: as §2
# [4] = Drug metabolism in mouse hepatocytes assessed as BMS-572273 metabolite level at 25 uM after 3 hrs by LC-MS/MS analysis; type: ADME, cell-based, Hepatocyte; procedure, shortened: as §1
# [5] = Drug metabolism in rat hepatocytes assessed as BMS-572273 metabolite level at 25 uM after 3 hrs by LC-MS/MS analysis; type: ADME, cell-based, Hepatocyte; procedure, shortened: as §1
# [6] = Drug metabolism in cynomolgus monkey cryopreserved hepatocytes assessed as BMS-572273 metabolite level at 25 uM after 3 hrs by LC-MS/MS analysis; type: ADME, cell-based, Macaca fascicularis, Hepatocyte; procedure, shortened: as §2
# [7] = Drug metabolism in human cryopreserved hepatocytes assessed as BMS-572273 metabolite level at 25 uM after 3 hrs by LC-MS/MS analysis; type: ADME, cell-based, Hepatocyte; procedure, shortened: as §1
# [8] = Drug metabolism in mouse liver microsomes at 100 uM after 1 hr in presence of NADPH; type: ADME
# Procedure, shortened: (§3)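 Liver microsomes (1 mg/ml protein) in 100 mM phosphate buffer with 100 µM test compound. Reaction started by adding NADPH (1 mM), then run at 37°C for 1 h in a shaking water bath, in duplicate. Controls lacked microsomal protein or NADPH; 7-ethoxycoumarin (100 µM) was the positive control. Metabolites identified by LC/MS/MS.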
# Liver microsome [9] = assay: Drug metabolism in dog liver microsomes at 100 uM after 1 hr in presence of NADPH; type: ADME, Canis lupus familiaris; procedure, shortened: as §3
# [10] = Drug metabolism in cynomolgus monkey liver microsomes at 100 uM after 1 hr in presence of NADPH; type: ADME, Macaca fascicularis
# Procedure, shortened: (§4)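 Mouse, rat, dog, monkey and human liver microsomes (1 mg/ml protein) were incubated with 100 µM compound in 100 mM phosphate buffer. Reactions were started with 1 mM NADPH and run 1 h at 37°C in duplicate. Controls lacked protein or NADPH, plus a 7-ethoxycoumarin (100 µM) positive control. Metabolites were identified by LC/MS/MS.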
# Liver microsome [11] = assay: Drug metabolism in human liver microsomes at 100 uM after 1 hr in presence of NADPH; type: ADME; procedure, shortened: as §3
# [12] = Drug metabolism in mouse liver microsomes assessed as DPH-123554 metabolite level at 100 uM after 1 hr in presence of NADPH; type: ADME; procedure, shortened: as §3
# Liver microsome [13] = assay: Drug metabolism in rat liver microsomes assessed as DPH-123554 metabolite level at 100 uM after 1 hr in presence of NADPH; type: ADME; procedure, shortened: as §3
# Liver microsome [14] = assay: Drug metabolism in beagle dog liver microsomes assessed as DPH-123554 metabolite level at 100 uM after 1 hr in presence of NADPH; type: ADME, Canis lupus familiaris; procedure, shortened: as §4
# [15] = Drug metabolism in cynomolgus monkey liver microsomes assessed as DPH-123554 metabolite level at 100 uM after 1 hr in presence of NADPH; type: ADME, Macaca fascicularis; procedure, shortened: as §4
# Liver microsome [16] = assay: Drug metabolism in human liver microsomes assessed as DPH-123554 metabolite level at 100 uM after 1 hr in presence of NADPH; type: ADME; procedure, shortened: as §3
# [17] = Drug metabolism in mouse liver microsomes assessed as DPH-124921 metabolite level at 100 uM after 1 hr in presence of NADPH; type: ADME; procedure, shortened: as §3
# [18] = Drug metabolism in mouse liver microsomes assessed as BMS-572273 metabolite level at 100 uM after 1 hr in presence of NADPH; type: ADME; procedure, shortened: as §3
# Liver microsome [19] = assay: Drug metabolism in human liver microsomes assessed as BMS-572273 metabolite level at 100 uM after 1 hr in presence of NADPH; type: ADME; procedure, shortened: as §3
# Hepatocyte [20] = assay: Detection of compound level in rat hepatocytes treated with 25 uM of BMS-562086 after 3 hrs by LC-MS/MS analysis; type: ADME, cell-based; procedure, shortened: as §2
# Hepatocyte [21] = assay: Detection of compound level in human cryopreserved hepatocytes treated with 25 uM of BMS-562086 after 3 hrs by LC-MS/MS analysis; type: ADME, cell-based; procedure, shortened: as §2
# [22] = Drug metabolism in mouse hepatocytes at 25 uM after 3 hrs by LC-MS/MS analysis; type: ADME, cell-based, Hepatocyte; procedure, shortened: as §1
# [23] = Drug metabolism in beagle dog hepatocytes at 25 uM after 3 hrs by LC-MS/MS analysis; type: ADME, cell-based, Canis lupus familiaris, Hepatocyte; procedure, shortened: as §2
# [24] = Drug metabolism in cynomolgus monkey cryopreserved hepatocytes at 25 uM after 3 hrs by LC-MS/MS analysis; type: ADME, cell-based, Macaca fascicularis, Hepatocyte; procedure, shortened: as §2
# [25] = Drug metabolism in human cryopreserved hepatocytes at 25 uM after 3 hrs by LC-MS/MS analysis; type: ADME, cell-based, Hepatocyte; procedure, shortened: as §1
# [26] = Drug metabolism in mouse hepatocytes assessed as DPH-123554 metabolite level at 25 uM after 3 hrs by LC-MS/MS analysis; type: ADME, cell-based, Hepatocyte; procedure, shortened: as §1
# [27] = Drug metabolism in rat hepatocytes assessed as DPH-123554 metabolite level at 25 uM after 3 hrs by LC-MS/MS analysis; type: ADME, cell-based, Hepatocyte; procedure, shortened: as §1
# [28] = Drug metabolism in cynomolgus monkey cryopreserved hepatocytes assessed as DPH-123554 metabolite level at 25 uM after 3 hrs by LC-MS/MS analysis; type: ADME, cell-based, Macaca fascicularis, Hepatocyte; procedure, shortened: as §2
# [29] = Drug metabolism in human cryopreserved hepatocytes assessed as DPH-123554 metabolite level at 25 uM after 3 hrs by LC-MS/MS analysis; type: ADME, cell-based, Hepatocyte; procedure, shortened: as §1
# [30] = Drug metabolism in mouse hepatocytes assessed as DPH-124921 metabolite level at 25 uM after 3 hrs by LC-MS/MS analysis; type: ADME, cell-based, Hepatocyte; procedure, shortened: as §1
# [31] = Detection of compound level in mouse liver microsomes treated with BMS-562086 by LC-MS/MS analysis
# Liver microsome [32] = assay: Detection of compound level in rat liver microsomes treated with 100 uM of BMS-562086 after 1 hr by LC-MS/MS analysis
# Liver microsome [33] = assay: Detection of compound level in human liver microsomes treated with 100 uM of BMS-562086 after 1 hr by LC-MS/MS analysis
# Liver microsome [34] = assay: Detection of compound level in beagle dog liver microsomes treated with 100 uM of BMS-562086 after 1 hr by LC-MS/MS analysis
Drug metabolism [1],Drug metabolism [2],Drug metabolism [3],Drug metabolism [4],Drug metabolism [5],Drug metabolism [6],Drug metabolism [7],Drug metabolism [8],Drug metabolism (Liver microsome [9]),Drug metabolism [10],Drug metabolism (Liver microsome [11]),Drug metabolism [12],Drug metabolism (Liver microsome [13]),Drug metabolism (Liver microsome [14]),Drug metabolism [15],Drug metabolism (Liver microsome [16]),Drug metabolism [17],Drug metabolism [18],Drug metabolism (Liver microsome [19]),Drug metabolism (Hepatocyte [20]),Structure (SMILES),further results
metabolite_detected,metabolite_detected,metabolite_detected,metabolite_detected,metabolite_detected,metabolite_detected,metabolite_detected,metabolite_detected,metabolite_detected,metabolite_detected,metabolite_detected,metabolite_detected,metabolite_detected,metabolite_detected,metabolite_detected,metabolite_detected,metabolite_detected,metabolite_detected,metabolite_detected,metabolite_detected,COc1ccc(-c2c(C)nn3c(N)nc(C)nc23)c(C)n1,Drug metabolism (Hepatocyte [21]): metabolite_detected; Drug metabolism [22]: metabolite_detected; Drug metabolism [23]: metabolite_detected; Drug metabolism [24]: metabolite_detected; Drug metabolism [25]: metabolite_detected; Drug metabolism [26]: metabolite_detected; Drug metabolism [27]: metabolite_detected; Drug metabolism [28]: metabolite_detected; Drug metabolism [29]: metabolite_detected; Drug metabolism [30]: metabolite_detected; Drug metabolism [31]: metabolite_detected; Drug metabolism (Liver microsome [32]): metabolite_detected; Drug metabolism (Liver microsome [33]): metabolite_detected; Drug metabolism (Liver microsome [34]): metabolite_detected
metabolite_detected,metabolite_detected,metabolite_detected,metabolite_detected,metabolite_detected,metabolite_detected,metabolite_detected,metabolite_detected,metabolite_detected,metabolite_detected,metabolite_detected,metabolite_detected,metabolite_detected,metabolite_detected,metabolite_detected,metabolite_detected,metabolite_detected,metabolite_detected,metabolite_detected,metabolite_detected,COc1ccc(-c2c(C)nn3c(O)nc(C)nc23)c(C)n1,Drug metabolism (Hepatocyte [21]): metabolite_detected; Drug metabolism [22]: metabolite_detected; Drug metabolism [23]: metabolite_detected; Drug metabolism [24]: metabolite_detected; Drug metabolism [25]: metabolite_detected; Drug metabolism [26]: metabolite_detected; Drug metabolism [27]: metabolite_detected; Drug metabolism [28]: metabolite_detected; Drug metabolism [29]: metabolite_detected; Drug metabolism [30]: metabolite_detected; Drug metabolism [31]: metabolite_detected; Drug metabolism (Liver microsome [32]): metabolite_detected; Drug metabolism (Liver microsome [33]): metabolite_detected; Drug metabolism (Liver microsome [34]): metabolite_detected
metabolite_detected,metabolite_detected,metabolite_detected,metabolite_detected,metabolite_detected,metabolite_detected,metabolite_detected,metabolite_detected,metabolite_detected,metabolite_detected,metabolite_detected,metabolite_detected,metabolite_detected,metabolite_detected,metabolite_detected,metabolite_detected,metabolite_detected,metabolite_detected,metabolite_detected,metabolite_detected,CC[C@@H](C)Nc1nc(C)nc2c(-c3ccc(O)nc3C)c(C)nn12,Drug metabolism (Hepatocyte [21]): metabolite_detected; Drug metabolism [22]: metabolite_detected; Drug metabolism [23]: metabolite_detected; Drug metabolism [24]: metabolite_detected; Drug metabolism [25]: metabolite_detected; Drug metabolism [26]: metabolite_detected; Drug metabolism [27]: metabolite_detected; Drug metabolism [28]: metabolite_detected; Drug metabolism [29]: metabolite_detected; Drug metabolism [30]: metabolite_detected; Drug metabolism [31]: metabolite_detected; Drug metabolism (Liver microsome [32]): metabolite_detected; Drug metabolism (Liver microsome [33]): metabolite_detected; Drug metabolism (Liver microsome [34]): metabolite_detected
